Structures can show the parent of a compound that is named as a salt.
Assays:
Assay type in all cases: functional, cell-based
HeLa = assay: Cytotoxicity against human HeLa cells after 48 hrs by MTT assay
How it was run: (§1)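 Cells grown in DMEM with penicillin (100 U/mL), streptomycin (100 μg/mL) and 10% FBS at 37 °C, 5% CO2, and seeded at 5000 cells/well. After 24 h, compounds were added diluted in DMSO and left for 48 h. Medium was then replaced with MTT (1 mg/mL final, serum-free phenol-red-free RPMI) for 4 h. Formazan was dissolved in isopropanol and read at 550 nm (reference 690 nm). IC50 reported.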

MCF7 = assay: Cytotoxicity against human MCF7 cells after 48 hrs by MTT assay; details: MCF7, 48 h; how it was run: as §1
PC-3 = assay: Cytotoxicity against human PC-3 cells after 48 hrs by MTT assay; details: PC-3, 48 h; how it was run: as §1
MDA-MB-231 = assay: Cytotoxicity against human MDA-MB-231 cells after 48 hrs by MTT assay; details: MDA-MB-231, 48 h; how it was run: as §1

Row | SMILES | IC50 (HeLa) [µM] | IC50 (MCF7) [µM] | IC50 (PC-3) [µM] | IC50 (MDA-MB-231) [µM]
1 | COc1cccc2c1C(=O)c1c(O)c3c(c(O)c1C2=O)C[C@@](O)(C(C)=O)C[C@@H]3O[C@H]1C[C@H](N)[C@H](O)[C@H](C)O1 [DAUNORUBICIN HYDROCHLORIDE] | 0.32 | 0.22 | 0.44 | 0.25
2 | C=C(CO)[C@@H]1CC[C@H]2[C@]3(CC[C@]4(C)[C@@H]([C@H](C)CCC=C(C)C)CC[C@@]24C)C[C@]13CCC(=O)O [SECAUBRYENOL] | > 100 | > 100 | > 100 | > 100
3 | C=C1C(=O)O[C@@H]2C[C@@H]3[C@]4(CC[C@]5(C)[C@@H]([C@H](C)CC(=O)C=C(C)C)CC[C@@]35C)C[C@]4(CCC(=O)OC)[C@H]12 [SECAUBRYOLIDE] | 40 | 52 | 35 | 21
4 | C=C(CO)[C@@H]1CC[C@H]2[C@]3(CC[C@]4(C)[C@@H]([C@H](C)CC[C@@H](O)C(C)(C)O)CC[C@@]24C)C[C@]13CCC(=O)O [SECAUBRYTRIOL] | > 100 | > 100 | > 100 | > 100

From ChEMBL document CHEMBL1158125, “seco-Cycloartane triterpenes from Gardenia aubryi” (J Nat Prod, 2006)
